Experimental data as given in ChEMBL document CHEMBL1137629, “Antiproliferative effect of dihydroxyacetone on Trypanosoma brucei bloodstream forms: cell cycle progression, subcellular alterations, and cell death” (Antimicrob Agents Chemother, 2007).
Activity calls are given as the source filed them. No cut-off for these calls is given here.

Assays:
Trypanosoma brucei [1] = assay: Trypanocidal activity against Trypanosoma brucei bloodstream form assessed as induction of autophagy at 5 uM after 24 hrs by transmission electron microscopy; assay type: functional, organism-based
Method in brief: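 Autophagy positive control. Bloodstream forms treated with 5 μM rapamycin (from a 50 mM ethanol stock), processed by glutaraldehyde/osmium fixation, uranyl acetate staining, resin embedding and sectioning for transmission electron microscopy.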

Trypanosoma brucei [2] = assay: Induction of apoptosis-like programmed cell death in Trypanosoma brucei bloodstream form assessed as loss of mitochondrial-membrane potential at 100 nM after 24 hrs by TMRE staining; assay type: functional
Method in brief: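 T. brucei MITat 1.2 (EATRO 427) bloodstream forms were grown axenically at 37°C, 5% CO₂ and exposed to DHA for 24 h. Cells at 10⁶/ml were stained with 25 nM TMRE in culture medium for 30 min at 37°C and read at once by flow cytometry. Depolarization control: valinomycin 100 nM. Lower fluorescence signifies lost membrane potential.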

| Structure (SMILES) | Activity (Trypanosoma brucei [1]) | Activity (Trypanosoma brucei [2]) [%] |
| --- | --- | --- |
| CO[C@H]1C[C@@H]2CC[C@@H](C)[C@@](O)(O2)C(=O)C(=O)N2CCCC[C@H]2C(=O)O[C@H]([C@H](C)C[C@@H]2CC[C@@H](O)[C@H](OC)C2)CC(=O)[C@H](C)/C=C(\C)[C@@H](O)[C@@H](OC)C(=O)[C@H](C)C[C@H](C)/C=C/C=C/C=C/1C | Active | – |
| CC(C)[C@@H]1NC(=O)[C@H](C)OC(=O)[C@@H](C(C)C)NC(=O)[C@@H](C(C)C)OC(=O)[C@H](C(C)C)NC(=O)[C@H](C)OC(=O)[C@@H](C(C)C)NC(=O)[C@@H](C(C)C)OC(=O)[C@H](C(C)C)NC(=O)[C@H](C)OC(=O)[C@@H](C(C)C)NC(=O)[C@@H](C(C)C)OC1=O [VALINOMYCIN] | – | 97.3 |
